Assay results published in ChEMBL document CHEMBL1268902, “9-Dihydroerythromycin ethers as motilin agonists--developing structure-activity relationships for potency and safety” (Bioorg Med Chem, 2010).
≈ marks a conversion by molar mass, not a printed value.

Experiments:
[1] = Induction of contraction in rabbit smooth muscle; assay type: functional, tissue-based, Oryctolagus cuniculus, Muscle tissue
Summary of the method: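 Rabbit smooth muscle contractility assay; EC50 taken as the concentration giving 50% of maximal possible contraction.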

Streptococcus pneumoniae = assay: Antibacterial activity against erythromycin-sensitive Streptococcus pneumoniae ATCC 6301; assay type: functional
Summary of the method: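 MIC determined by growth inhibition; routine screening used the highly erythromycin-sensitive strain S. pneumoniae ATCC6301.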

hERG (KCNH2) [2] = molecular target: T1, hERG (KCNH2) (Homo sapiens, UniProt Q12809); assay: Inhibition of human ERG at 30 uM
hERG (KCNH2) [3] = molecular target: T1, hERG (KCNH2); assay: Inhibition of human ERG at 300 uM
[4] = Induction of contraction in rabbit smooth muscle at EC90 concentration after three cycles of administration and washout measured after 4th dose; assay type: functional, Oryctolagus cuniculus, Muscle tissue
Summary of the method: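 Rabbit smooth muscle contractility; drug applied at EC90 concentration through three cycles of administration and washout, tachyphylaxis reported as % contractility response then obtained.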

T1 sequence (Q12809 whole entry): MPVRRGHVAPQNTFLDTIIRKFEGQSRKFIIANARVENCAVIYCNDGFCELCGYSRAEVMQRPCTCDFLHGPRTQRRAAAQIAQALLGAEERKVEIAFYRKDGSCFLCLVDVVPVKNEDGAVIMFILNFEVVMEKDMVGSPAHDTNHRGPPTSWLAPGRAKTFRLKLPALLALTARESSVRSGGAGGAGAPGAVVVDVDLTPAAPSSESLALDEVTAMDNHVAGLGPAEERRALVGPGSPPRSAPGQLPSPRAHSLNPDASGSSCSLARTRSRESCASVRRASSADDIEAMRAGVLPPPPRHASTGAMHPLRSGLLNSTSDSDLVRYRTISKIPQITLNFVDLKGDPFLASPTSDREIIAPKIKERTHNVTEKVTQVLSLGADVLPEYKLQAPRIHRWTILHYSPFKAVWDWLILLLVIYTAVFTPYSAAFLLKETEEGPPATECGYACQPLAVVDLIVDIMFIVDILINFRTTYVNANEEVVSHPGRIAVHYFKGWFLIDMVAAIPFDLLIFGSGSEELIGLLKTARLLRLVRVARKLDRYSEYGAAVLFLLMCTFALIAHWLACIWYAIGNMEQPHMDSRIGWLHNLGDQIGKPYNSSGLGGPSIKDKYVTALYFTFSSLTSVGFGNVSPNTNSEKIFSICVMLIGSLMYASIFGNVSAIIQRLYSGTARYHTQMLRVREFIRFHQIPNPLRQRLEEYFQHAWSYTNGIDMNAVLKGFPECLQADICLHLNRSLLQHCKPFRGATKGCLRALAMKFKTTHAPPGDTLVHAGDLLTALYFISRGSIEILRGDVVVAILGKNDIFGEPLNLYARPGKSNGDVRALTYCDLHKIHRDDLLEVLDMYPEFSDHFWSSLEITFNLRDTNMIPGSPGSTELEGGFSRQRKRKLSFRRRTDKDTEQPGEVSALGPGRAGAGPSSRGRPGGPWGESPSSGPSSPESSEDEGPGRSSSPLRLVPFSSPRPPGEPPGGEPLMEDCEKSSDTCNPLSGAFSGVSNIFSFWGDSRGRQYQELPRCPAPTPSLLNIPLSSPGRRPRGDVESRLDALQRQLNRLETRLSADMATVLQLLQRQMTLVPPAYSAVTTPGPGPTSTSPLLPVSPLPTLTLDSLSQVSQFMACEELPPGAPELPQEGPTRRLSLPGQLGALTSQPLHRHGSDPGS

Structure (SMILES)	EC50 [1] [nM]	MIC (Streptococcus pneumoniae) [µg/mL]	inhibition at 30 µM (hERG (KCNH2) [2]) [%]	inhibition at 300 µM (hERG (KCNH2) [3]) [%]	Activity [4] [%]
CC[C@H]1OC(=O)[C@H](C)[C@@H](O[C@H]2C[C@@](C)(OC)[C@@H](O)[C@H](C)O2)[C@H](C)[C@@H](O[C@@H]2O[C@H](C)C[C@H](N(C)C(C)C)[C@H]2O)[C@](C)(O)C[C@@H](C)[C@H](OCc2ccncc2)[C@H](C)[C@@H](O)[C@]1(C)O	420	128 (≈ 150 µM)	68	100	
CC[C@H]1OC(=O)[C@H](C)[C@@H](O[C@H]2C[C@@](C)(OC)[C@@H](O)[C@H](C)O2)[C@H](C)[C@@H](O[C@@H]2O[C@H](C)C[C@H](N(C)C(C)C)[C@H]2O)[C@](C)(O)C[C@@H](C)[C@H](OCCNC=O)[C@H](C)[C@@H](O)[C@]1(C)O	31	> 128	8	47	100
CC[C@H]1OC(=O)[C@H](C)[C@@H](O[C@H]2C[C@@](C)(OC)[C@@H](O)[C@H](C)O2)[C@H](C)[C@@H](O[C@@H]2O[C@H](C)C[C@H](N(C)C(C)C)[C@H]2O)[C@](C)(O)C[C@@H](C)[C@H](OCCN)[C@H](C)[C@@H](O)[C@]1(C)O	2300	128 (≈ 159 µM)	25	76	
CC[C@H]1OC(=O)[C@H](C)[C@@H](O[C@H]2C[C@@](C)(OC)[C@@H](O)[C@H](C)O2)[C@H](C)[C@@H](O[C@@H]2O[C@H](C)C[C@H](N(C)C(C)C)[C@H]2O)[C@](C)(O)C[C@@H](C)[C@H](OCCNC(=N)N)[C@H](C)[C@@H](O)[C@]1(C)O	3600				
CC[C@H]1OC(=O)[C@H](C)[C@@H](O[C@H]2C[C@@](C)(OC)[C@@H](O)[C@H](C)O2)[C@H](C)[C@@H](O[C@@H]2O[C@H](C)C[C@H](N(C)C(C)C)[C@H]2O)[C@](C)(O)C[C@@H](C)[C@H](OCc2nc[nH]n2)[C@H](C)[C@@H](O)[C@]1(C)O	54	128 (≈ 151 µM)	8	40	97
CC[C@H]1OC(=O)[C@H](C)[C@@H](O[C@H]2C[C@@](C)(OC)[C@@H](O)[C@H](C)O2)[C@H](C)[C@@H](O[C@@H]2O[C@H](C)C[C@H](N(C)C(C)C)[C@H]2O)[C@](C)(O)C[C@@H](C)[C@H](OCc2csc(C)n2)[C@H](C)[C@@H](O)[C@]1(C)O	480	128 (≈ 146 µM)	63	100	
CC[C@H]1OC(=O)[C@H](C)[C@@H](O[C@H]2C[C@@](C)(OC)[C@@H](O)[C@H](C)O2)[C@H](C)[C@@H](O[C@@H]2O[C@H](C)C[C@H](N(C)C(C)C)[C@H]2O)[C@](C)(O)C[C@@H](C)[C@H](OCCNS(C)(=O)=O)[C@H](C)[C@@H](O)[C@]1(C)O	240	> 128	12	79	94
CC[C@H]1OC(=O)[C@H](C)[C@@H](O[C@H]2C[C@@](C)(OC)[C@@H](O)[C@H](C)O2)[C@H](C)[C@@H](O[C@@H]2O[C@H](C)C[C@H](N(C)C(C)C)[C@H]2O)[C@](C)(O)C[C@@H](C)[C@H](OCCNC(C)=O)[C@H](C)[C@@H](O)[C@]1(C)O	48	> 128	47	73	94
CC[C@H]1OC(=O)[C@H](C)[C@@H](O[C@H]2C[C@@](C)(OC)[C@@H](O)[C@H](C)O2)[C@H](C)[C@@H](O[C@@H]2O[C@H](C)C[C@H](N(C)C(C)C)[C@H]2O)[C@](C)(O)C[C@@H](C)[C@H](OCCNC(C)C)[C@H](C)[C@@H](O)[C@]1(C)O	2000	64 (≈ 75.4 µM)	40	93	
CC[C@H]1OC(=O)[C@H](C)[C@@H](O[C@H]2C[C@@](C)(OC)[C@@H](O)[C@H](C)O2)[C@H](C)[C@@H](O[C@@H]2O[C@H](C)C[C@H](N(C)C(C)C)[C@H]2O)[C@](C)(O)C[C@@H](C)[C@H](OCCNC(=O)c2ccc3[nH]cnc3c2)[C@H](C)[C@@H](O)[C@]1(C)O	37	128 (≈ 135 µM)	71	100	94
CC[C@H]1OC(=O)[C@H](C)[C@@H](O[C@H]2C[C@@](C)(OC)[C@@H](O)[C@H](C)O2)[C@H](C)[C@@H](O[C@@H]2O[C@H](C)C[C@H](N(C)C(C)C)[C@H]2O)[C@](C)(O)C[C@@H](C)[C@H](OCC(=O)NC)[C@H](C)[C@@H](O)[C@]1(C)O	58	128 (≈ 153 µM)			89
CC[C@H]1OC(=O)[C@H](C)[C@@H](O[C@H]2C[C@@](C)(OC)[C@@H](O)[C@H](C)O2)[C@H](C)[C@@H](O[C@@H]2O[C@H](C)C[C@H](N(C)C(C)C)[C@H]2O)[C@](C)(O)C[C@@H](C)[C@H](OCCNC(=O)OC)[C@H](C)[C@@H](O)[C@]1(C)O	130	128 (≈ 148 µM)	40	95	
CCOC(=O)NCCO[C@@H]1[C@H](C)[C@@H](O)[C@](C)(O)[C@@H](CC)OC(=O)[C@H](C)[C@@H](O[C@H]2C[C@@](C)(OC)[C@@H](O)[C@H](C)O2)[C@H](C)[C@@H](O[C@@H]2O[C@H](C)C[C@H](N(C)C(C)C)[C@H]2O)[C@](C)(O)C[C@H]1C	100	64 (≈ 72.8 µM)	67	100	
CC[C@H]1OC(=O)[C@H](C)[C@@H](O[C@H]2C[C@@](C)(OC)[C@@H](O)[C@H](C)O2)[C@H](C)[C@@H](O[C@@H]2O[C@H](C)C[C@H](N(C)C(C)C)[C@H]2O)[C@](C)(O)C[C@@H](C)[C@H](OCc2nccs2)[C@H](C)[C@@H](O)[C@]1(C)O	290	128 (≈ 149 µM)	61	100	
CCCNC(=S)NCCO[C@@H]1[C@H](C)[C@@H](O)[C@](C)(O)[C@@H](CC)OC(=O)[C@H](C)[C@@H](O[C@H]2C[C@@](C)(OC)[C@@H](O)[C@H](C)O2)[C@H](C)[C@@H](O[C@@H]2O[C@H](C)C[C@H](N(C)C(C)C)[C@H]2O)[C@](C)(O)C[C@H]1C	210	128 (≈ 141 µM)	53	100	
CC[C@H]1OC(=O)[C@H](C)[C@@H](O[C@H]2C[C@@](C)(OC)[C@@H](O)[C@H](C)O2)[C@H](C)[C@@H](O[C@@H]2O[C@H](C)C[C@H](N(C)C(C)C)[C@H]2O)[C@](C)(O)C[C@@H](C)[C@H](OCc2c[nH]cn2)[C@H](C)[C@@H](O)[C@]1(C)O	63		48	98	
CC[C@H]1OC(=O)[C@H](C)[C@@H](O[C@H]2C[C@@](C)(OC)CC(C)O2)[C@H](C)[C@@H](O[C@@H]2O[C@H](C)C[C@H](N(C)CC)[C@H]2O)C2(C)CC(C)=C(O2)[C@H](C)[C@@H](O)[C@H]1C (single isomer, unassigned)	7				22
CCNC(=O)NCCO[C@@H]1[C@H](C)[C@@H](O)[C@](C)(O)[C@@H](CC)OC(=O)[C@H](C)[C@@H](O[C@H]2C[C@@](C)(OC)[C@@H](O)[C@H](C)O2)[C@H](C)[C@@H](O[C@@H]2O[C@H](C)C[C@H](N(C)C(C)C)[C@H]2O)[C@](C)(O)C[C@H]1C	100	> 128	20	57	88
CC[C@H]1OC(=O)[C@H](C)[C@@H](O[C@H]2C[C@@](C)(OC)[C@@H](O)[C@H](C)O2)[C@H](C)[C@@H](O[C@@H]2O[C@H](C)C[C@H](N(C)C(C)C)[C@H]2O)[C@](C)(O)C[C@@H](C)[C@H](OCc2cc(C)on2)[C@H](C)[C@@H](O)[C@]1(C)O	110	128 (≈ 149 µM)	45	90	78
CC[C@H]1OC(=O)[C@H](C)[C@@H](O[C@H]2C[C@@](C)(OC)[C@@H](O)[C@H](C)O2)[C@H](C)[C@@H](O[C@@H]2O[C@H](C)C[C@H](N(C)C(C)C)[C@H]2O)[C@](C)(O)C[C@@H](C)[C@H](O)[C@H](C)[C@@H](O)[C@]1(C)O [3 9-DIHYDRO-N-DESMETHYL-N-ISOPROPYLERYTHROMYCIN A]	260				85
CC[C@H]1OC(=O)[C@H](C)[C@@H](O[C@H]2C[C@@](C)(OC)[C@@H](O)[C@H](C)O2)[C@H](C)[C@@H](O[C@@H]2O[C@H](C)C[C@H](N(C)C)[C@H]2O)[C@](C)(O)C[C@@H](C)C(=O)[C@H](C)[C@@H](O)[C@]1(C)O [ERYTHROMYCIN]	1200				97
CC[C@H]1OC(=O)[C@H](C)[C@@H](O[C@H]2C[C@@](C)(OC)C[C@H](C)O2)[C@H](C)[C@@H](O[C@@H]2O[C@H](C)C[C@H](N(C)C(C)C)[C@H]2O)[C@]2(C)CC(C)=C(O2)[C@H](C)C(=O)[C@]1(C)OC	11		84	100	9
CCNC(=S)NCCO[C@@H]1[C@H](C)[C@@H](O)[C@](C)(O)[C@@H](CC)OC(=O)[C@H](C)[C@@H](O[C@H]2C[C@@](C)(OC)[C@@H](O)[C@H](C)O2)[C@H](C)[C@@H](O[C@@H]2O[C@H](C)C[C@H](N(C)C(C)C)[C@H]2O)[C@](C)(O)C[C@H]1C	220	> 120	36	88	
